Data: publication PMC4174307 (Nature, 2014)

Tests used:
[1] = molecular target: T1, P2Y12R (WT) (Homo sapiens, UniProt Q9H244, D294N); experiment: saturation radioligand binding, membranes
In short: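 Receptor construct carrying the D294N mutation, with BRIL fused into ICL3, expressed in Sf9 cells. Membranes were prepared by homogenization, a 1,000g spin, then a 20,000g 60 min pellet. Saturation binding used [3H]2MeSADP (3.5 Ci mmol−1, 0.4–46 nM), 5 μg membrane protein, in Tris-HCl with 10 mM MgCl2. Nonspecific binding was defined with 10 μM P2Y12R antagonist. Filtration was followed by scintillation counting. Kd from independent experiments in duplicate.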

[2] = molecular target: T2, P2Y12R (WT) (Homo sapiens, UniProt Q9H244); experiment: [3H]2MeSADP displacement, membranes; assay type: binding
[3] = molecular target: P2Y12R (WT) (Homo sapiens, UniProt Q9H244, N159A); experiment: saturation radioligand binding, membranes
In short: (§1)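 Human P2Y12R (wild type or single alanine mutants) in pcDNA3.0, transiently transfected into COS7 cells and harvested 48 h later. Membranes: 1,000g spin, then 20,000g pellet for 60 min, stored at −80 °C. [3H]2MeSADP (3.5 Ci mmol−1, 0.4–46 nM) was incubated with 5 μg membrane protein in Tris-HCl with 10 mM MgCl2. Nonspecific binding was defined with 10 μM P2Y12R antagonist. Bound ligand was separated by filtration, washed with cold buffer and counted by scintillation. Kd is mean ± s.e.m., 3–6 independent experiments in duplicate.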

[4] = molecular target: T2, P2Y12R (WT); experiment: saturation radioligand binding, membranes
In short: as §1

[5] = molecular target: T1, P2Y12R (WT); experiment: [3H]2MeSADP displacement, membranes; assay type: binding
[6] = molecular target: P2Y12R (WT) (Homo sapiens, UniProt Q9H244, S156A); experiment: saturation radioligand binding, membranes
In short: as §1

T1 sequence (Q9H244 whole entry D294N, the tested form may be a part): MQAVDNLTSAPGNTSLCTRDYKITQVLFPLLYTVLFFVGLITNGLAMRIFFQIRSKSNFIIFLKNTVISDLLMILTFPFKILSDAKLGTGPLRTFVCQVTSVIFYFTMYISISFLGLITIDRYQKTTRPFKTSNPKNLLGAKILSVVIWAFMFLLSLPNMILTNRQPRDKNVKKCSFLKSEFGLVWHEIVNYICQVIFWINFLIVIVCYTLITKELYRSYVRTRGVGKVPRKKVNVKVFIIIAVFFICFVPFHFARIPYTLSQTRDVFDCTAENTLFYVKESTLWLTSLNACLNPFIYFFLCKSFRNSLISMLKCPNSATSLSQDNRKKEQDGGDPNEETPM
T2 sequence (Q9H244 whole entry): as the sequence (Q9H244 whole entry D294N, the tested form may be a part) above, with N294D counted along it
P2Y12R (WT) (Homo sapiens, UniProt Q9H244, N159A), sequence (Q9H244 whole entry N159A): as the sequence (Q9H244 whole entry D294N, the tested form may be a part) above, with N159A, N294D counted along it
P2Y12R (WT) (Homo sapiens, UniProt Q9H244, S156A), sequence (Q9H244 whole entry S156A): as the sequence (Q9H244 whole entry D294N, the tested form may be a part) above, with S156A, N294D counted along it

Row | SMILES | Kd [1] | Ki [2] | Kd [3] | Kd [4] | Ki [5] | Kd [6]
1 | CSc1nc(N)c2ncn([C@@H]3O[C@H](COP(=O)(O)OP(=O)(O)O)[C@@H](O)[C@H]3O)c2n1 [2MeSADP, 2-methylthio-adenosine 5′-diphosphate] | 33.6 ± 10.2 nM | 120 ± 7.3 nM | 6.39 ± 0.94 nM | 4.25 ± 0.87 nM | 80.8 ± 16.8 nM | 5.66 ± 0.72 nM
2 | CSc1nc(N)c2ncn([C@@H]3O[C@H](COP(=O)(O)OP(=O)(O)OP(=O)(O)O)[C@@H](O)[C@H]3O)c2n1 [2MeSATP] |  | 119 ± 19.8 nM |  |  | 82.4 ± 28.5 nM | 
3 | Nc1ncnc2c1ncn2[C@@H]1O[C@H](COP(=O)(O)OP(=O)(O)O)[C@@H](O)[C@H]1O [ADP] |  | 332 ± 35 nM |  |  | 169 ± 81 nM | 
4 | CCOC(=O)c1cc(C#N)c(N2CCC(C(=O)NS(=O)(=O)Cc3ccccc3)CC2)nc1C [AZD1283, Ethyl 6-(4-((benzylsulphonyl)carbamoyl)piperidin-1-yl)-5-cyano-2-methylnicotinate] |  | 31.5 ± 11.9 nM |  |  |  | 
5 | Nc1c(S(=O)(=O)O)cc(Nc2ccc(Nc3ccccc3)c(S(=O)(=O)O)c2)c2c1C(=O)c1ccccc1C2=O [PSB-0739] |  | 275 ± 58 nM |  |  | 72.8 ± 16.7 nM | 
6 | CCCSc1nc(N[C@@H]2C[C@H]2c2ccc(F)c(F)c2)c2nnn([C@@H]3C[C@H](OCCO)[C@@H](O)[C@H]3O)c2n1 [Ticagrelor] |  | 454 ± 110 nM |  |  | 424 ± 193 nM | 
